Results taken from ChEMBL document CHEMBL3352487, “Synthesis, antibacterial activity, and biological evaluation of formyl hydroxyamino derivatives as novel potent peptide deformylase inhibitors against drug-resistant bacteria” (Eur J Med Chem, 2014).
Converted amounts (≈) assume the structure as drawn.

Assays:
Streptococcus pyogenes [1] = assay: Antimicrobial activity against Streptococcus pyogenes 1307006P after 24 hrs by broth microdilution method; assay type: functional
Outline: (§1)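 Broth microdilution following NCCLS M7-A4; ATCC strains and clinical isolates from a provincial hospital.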

Haemophilus influenzae [2] = assay: Antimicrobial activity against Haemophilus influenzae Q1 after 24 hrs by broth microdilution method; assay type: functional; conditions: Q1, 24 h; outline: as §1
Haemophilus influenzae [3] = assay: Antimicrobial activity against Haemophilus influenzae H128 after 24 hrs by broth microdilution method; assay type: functional; conditions: H128, 24 h; outline: as §1
Haemophilus influenzae [4] = assay: Antimicrobial activity against AcrA-deficient Haemophilus influenzae H128 after 24 hrs by broth microdilution method; assay type: functional; conditions: H128, 24 h; outline: as §1
Moraxella catarrhalis [5] = assay: Antimicrobial activity against Moraxella catarrhalis 1502 after 24 hrs by broth microdilution method; assay type: functional; conditions: Moraxella catarrhalis, 1502, 24 h; outline: as §1
Streptococcus pneumoniae [6] = assay: Antimicrobial activity against Streptococcus pneumoniae N1387 after 24 hrs by broth microdilution method; assay type: functional; conditions: N1387, 24 h; outline: as §1
Staphylococcus aureus [7] = assay: Antimicrobial activity against Staphylococcus aureus after 24 hrs by broth microdilution method; assay type: functional; outline: as §1
Streptococcus pneumoniae [8] = assay: Antimicrobial activity against Streptococcus pneumoniae ERY2 after 24 hrs by broth microdilution method; assay type: functional; conditions: ERY2, 24 h; outline: as §1
Enterococcus faecium = assay: Antimicrobial activity against Enterococcus faecium X7501 after 24 hrs by broth microdilution method; assay type: functional; conditions: X7501, 24 h; outline: as §1
Streptococcus pneumoniae [9] = assay: Antimicrobial activity against Streptococcus pneumoniae 1629 after 24 hrs by broth microdilution method; assay type: functional; conditions: Streptococcus pneumoniae, 1629, 24 h; outline: as §1
Staphylococcus aureus [10] = assay: Antimicrobial activity against methicillin-resistant Staphylococcus aureus after 24 hrs by broth microdilution method; assay type: functional
Outline: (§2)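 Broth microdilution following NCCLS M7-A4, using ATCC strains and clinical isolates from a provincial hospital.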

Staphylococcus aureus [11] = assay: Antimicrobial activity against methicillin-susceptible Staphylococcus aureus after 24 hrs by broth microdilution method; assay type: functional; outline: as §1
[12] = system: Staphylococcus epidermidis; assay: Antimicrobial activity against Staphylococcus epidermidis after 24 hrs by broth microdilution method; assay type: functional; outline: as §1
Streptococcus pyogenes [13] = assay: Antimicrobial activity against Streptococcus pyogenes 1308007P after 24 hrs by broth microdilution method; assay type: functional; outline: as §1
Staphylococcus aureus [14] = assay: Antimicrobial activity against Staphylococcus aureus WCUH29 after 24 hrs by broth microdilution method; assay type: functional; conditions: WCUH29, 24 h; outline: as §1
Escherichia coli [15] = assay: Antimicrobial activity against Escherichia coli isolate 3 after 24 hrs by broth microdilution method; assay type: functional; conditions: isolate 3, 24 h; outline: as §1
Escherichia coli [16] = assay: Antimicrobial activity against Escherichia coli isolate 1 after 24 hrs by broth microdilution method; assay type: functional; conditions: isolate 1, 24 h; outline: as §1
Enterococcus faecalis [17] = assay: Antimicrobial activity against Enterococcus faecalis Isolate 1 after 24 hrs by broth microdilution method; assay type: functional; conditions: Isolate 1, 24 h; outline: as §1
Escherichia coli [18] = assay: Antimicrobial activity against Escherichia coli isolate 2 after 24 hrs by broth microdilution method; assay type: functional; conditions: isolate 2, 24 h; outline: as §1
Staphylococcus aureus [19] = assay: Antimicrobial activity against Staphylococcus aureus OXFORD after 24 hrs by broth microdilution method; assay type: functional; outline: as §2
[20] = Cmax in Sprague-Dawley rat at 25 mg/kg, po; assay type: ADME, organism-based; parameters: dose 25 mg/kg, route oral; conditions: in vivo
[21] = Half life in Sprague-Dawley rat at 25 mg/kg, po; assay type: ADME, organism-based; parameters: dose 25 mg/kg, route oral; conditions: in vivo
[22] = Mean residence time (0 to t) in Sprague-Dawley rat at 5 mg/kg, iv; assay type: ADME, organism-based; parameters: dose 5 mg/kg, route intravenous; conditions: in vivo
[23] = AUC (0 to t) in Sprague-Dawley rat at 25 mg/kg, po; assay type: ADME, organism-based; parameters: dose 25 mg/kg, route oral; conditions: plasma
[24] = Clearance in Sprague-Dawley rat at 5 mg/kg, iv; assay type: ADME, organism-based; parameters: dose 5 mg/kg, route intravenous; conditions: in vivo
hERG (KCNH2) [25] = molecular target: T1, hERG (KCNH2) (Homo sapiens, UniProt Q12809); assay: Inhibition of human ERG at 1 uM
T1 sequence (Q12809 whole entry): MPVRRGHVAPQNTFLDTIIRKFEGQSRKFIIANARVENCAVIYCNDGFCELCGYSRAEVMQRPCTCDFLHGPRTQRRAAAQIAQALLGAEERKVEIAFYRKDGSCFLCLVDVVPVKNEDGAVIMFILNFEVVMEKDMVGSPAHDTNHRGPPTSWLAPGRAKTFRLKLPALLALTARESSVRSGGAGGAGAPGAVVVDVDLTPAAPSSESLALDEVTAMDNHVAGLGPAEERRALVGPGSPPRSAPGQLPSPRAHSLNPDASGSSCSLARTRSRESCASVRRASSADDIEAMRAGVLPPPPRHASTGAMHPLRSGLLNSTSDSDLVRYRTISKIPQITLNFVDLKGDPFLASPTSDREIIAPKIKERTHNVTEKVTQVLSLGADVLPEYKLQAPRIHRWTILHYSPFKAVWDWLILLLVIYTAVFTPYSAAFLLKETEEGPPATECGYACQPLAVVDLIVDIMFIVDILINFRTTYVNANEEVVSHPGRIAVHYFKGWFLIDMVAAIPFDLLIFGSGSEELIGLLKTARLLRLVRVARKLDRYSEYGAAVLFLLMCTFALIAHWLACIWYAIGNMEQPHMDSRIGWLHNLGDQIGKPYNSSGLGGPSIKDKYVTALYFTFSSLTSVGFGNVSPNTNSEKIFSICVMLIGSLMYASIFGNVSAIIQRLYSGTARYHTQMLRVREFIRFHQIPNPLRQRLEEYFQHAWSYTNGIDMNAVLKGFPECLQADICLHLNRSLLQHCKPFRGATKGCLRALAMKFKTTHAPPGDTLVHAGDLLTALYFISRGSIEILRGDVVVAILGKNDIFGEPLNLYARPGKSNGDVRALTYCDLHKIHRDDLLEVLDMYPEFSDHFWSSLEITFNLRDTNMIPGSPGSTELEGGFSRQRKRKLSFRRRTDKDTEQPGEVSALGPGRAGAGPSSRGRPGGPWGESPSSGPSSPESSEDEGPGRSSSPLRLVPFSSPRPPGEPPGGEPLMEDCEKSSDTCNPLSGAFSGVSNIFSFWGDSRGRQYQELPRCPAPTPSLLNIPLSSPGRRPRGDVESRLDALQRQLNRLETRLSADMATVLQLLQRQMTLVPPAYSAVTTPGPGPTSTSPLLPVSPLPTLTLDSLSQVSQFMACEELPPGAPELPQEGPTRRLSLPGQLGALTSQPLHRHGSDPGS

[26] = AUC (0 to t) in Sprague-Dawley rat at 5 mg/kg, iv; assay type: ADME, organism-based; parameters: dose 5 mg/kg, route intravenous; conditions: plasma
[27] = Volume of distribution at steady state in Sprague-Dawley rat at 5 mg/kg, iv; assay type: ADME, organism-based; parameters: dose 5 mg/kg, route intravenous; conditions: in vivo, read-out: Vdss
[28] = AUC (0 to infinity) in Sprague-Dawley rat at 25 mg/kg, po; assay type: ADME, organism-based; parameters: dose 25 mg/kg, route oral, time infinity; conditions: plasma
hERG (KCNH2) [29] = molecular target: T1, hERG (KCNH2); assay: Inhibition of human ERG at 10 uM
[30] = Oral bioavailability in Sprague-Dawley rat at 25 mg/kg; assay type: ADME, organism-based; conditions: in vivo
[31] = Mean residence time (0 to t) in Sprague-Dawley rat at 25 mg/kg, po; assay type: ADME, organism-based; parameters: dose 25 mg/kg, route oral; conditions: in vivo
[32] = Half life in Sprague-Dawley rat at 5 mg/kg, iv; assay type: ADME, organism-based; parameters: dose 5 mg/kg, route intravenous; conditions: in vivo
[33] = AUC (0 to infinity) in Sprague-Dawley rat at 5 mg/kg, iv; assay type: ADME, organism-based; parameters: time infinity, dose 5 mg/kg, route intravenous; conditions: plasma
[34] = Tmax in Sprague-Dawley rat at 25 mg/kg, po; assay type: ADME, organism-based; parameters: dose 25 mg/kg, route oral; conditions: in vivo
Streptococcus pneumoniae [35] = assay: Antimicrobial activity against penicillin-resistant Streptococcus pneumoniae after 24 hrs by broth microdilution method; assay type: functional; outline: as §2
[36] = system: Staphylococcus epidermidis; assay: Antimicrobial activity against methicillin-resistant Staphylococcus epidermidis after 24 hrs by broth microdilution method; assay type: functional; outline: as §2
Moraxella catarrhalis [37] = assay: Antimicrobial activity against Moraxella catarrhalis after 24 hrs by broth microdilution method; assay type: functional; outline: as §1
Enterococcus faecalis [38] = assay: Antimicrobial activity against Enterococcus faecalis after 24 hrs by broth microdilution method; assay type: functional; outline: as §1
[39] = system: Staphylococcus epidermidis; assay: Antimicrobial activity against methicillin-susceptible Staphylococcus epidermidis after 24 hrs by broth microdilution method; assay type: functional; outline: as §1

Row | Structure (SMILES) | MIC (Streptococcus pyogenes [1]) | MIC (Haemophilus influenzae [2]) | MIC (Haemophilus influenzae [3]) | MIC (Haemophilus influenzae [4]) | MIC (Moraxella catarrhalis [5]) | MIC (Streptococcus pneumoniae [6]) | MIC (Staphylococcus aureus [7]) | MIC (Streptococcus pneumoniae [8]) | MIC (Enterococcus faecium) | MIC (Streptococcus pneumoniae [9]) | MIC (Staphylococcus aureus [10]) | MIC (Staphylococcus aureus [11]) | MIC [12] | MIC (Streptococcus pyogenes [13]) | MIC (Staphylococcus aureus [14]) | MIC (Escherichia coli [15]) | MIC (Escherichia coli [16]) | MIC (Enterococcus faecalis [17]) | MIC (Escherichia coli [18]) | MIC (Staphylococcus aureus [19]) | further results
1 | C=C1C[C@@H](C(=O)Nc2ccc(F)cn2)N(C(=O)[C@H](CCCC)CN(O)C=O)C1 | 4 µg/mL (≈ 10.2 µM) | 16 µg/mL (≈ 40.8 µM) | 16 µg/mL (≈ 40.8 µM) | 0.5 µg/mL (≈ 1.27 µM) | 0.25 µg/mL (≈ 0.637 µM) | 4 µg/mL (≈ 10.2 µM) | 0.5 µg/mL (≈ 1.27 µM) | 8 µg/mL (≈ 20.4 µM) | 4 µg/mL (≈ 10.2 µM) | 16 µg/mL (≈ 40.8 µM) | 0.125 µg/mL (≈ 0.319 µM) | 1 µg/mL (≈ 2.55 µM) | 0.25 µg/mL (≈ 0.637 µM) | 4 µg/mL (≈ 10.2 µM) | 0.5 µg/mL (≈ 1.27 µM) | > 64 µg/mL | 32 µg/mL (≈ 81.5 µM) | 32 µg/mL (≈ 81.5 µM) | > 64 µg/mL | 4 µg/mL (≈ 10.2 µM) | 
2 | O=CN(O)C[C@@H](CC1CCCC1)C(=O)N1CC=C[C@H]1C(=O)Nc1ccccc1 | 0.25 µg/mL (≈ 0.649 µM) | 2 µg/mL (≈ 5.19 µM) | 2 µg/mL (≈ 5.19 µM) | ≤ 0.06 µg/mL | ≤ 0.06 µg/mL | 0.5 µg/mL (≈ 1.3 µM) | 4 µg/mL (≈ 10.4 µM) | 1 µg/mL (≈ 2.59 µM) | 1 µg/mL (≈ 2.59 µM) | 2 µg/mL (≈ 5.19 µM) | 1 µg/mL (≈ 2.59 µM) | 4 µg/mL (≈ 10.4 µM) | 0.5 µg/mL (≈ 1.3 µM) | 0.5 µg/mL (≈ 1.3 µM) | 0.125 µg/mL (≈ 0.324 µM) | 64 µg/mL (≈ 166 µM) | 32 µg/mL (≈ 83 µM) | > 64 µg/mL | 32 µg/mL (≈ 83 µM) | 1 µg/mL (≈ 2.59 µM) | 
3 | O=CN(O)C[C@@H](CC1CCCC1)C(=O)N1CC=C[C@H]1C(=O)Nc1ccc(F)cc1 | 0.25 µg/mL (≈ 0.62 µM) | 2 µg/mL (≈ 4.96 µM) | 2 µg/mL (≈ 4.96 µM) | ≤ 0.06 µg/mL | ≤ 0.06 µg/mL | 0.5 µg/mL (≈ 1.24 µM) | 0.25 µg/mL (≈ 0.62 µM) | 1 µg/mL (≈ 2.48 µM) | 1 µg/mL (≈ 2.48 µM) | 1 µg/mL (≈ 2.48 µM) | 0.25 µg/mL (≈ 0.62 µM) | 0.5 µg/mL (≈ 1.24 µM) | 1 µg/mL (≈ 2.48 µM) | 0.25 µg/mL (≈ 0.62 µM) | 0.125 µg/mL (≈ 0.31 µM) | 32 µg/mL (≈ 79.3 µM) | 32 µg/mL (≈ 79.3 µM) | 2 µg/mL (≈ 4.96 µM) | 64 µg/mL (≈ 159 µM) | 1 µg/mL (≈ 2.48 µM) | 
4 | Cc1cnc(NC(=O)[C@@H]2C=CCN2C(=O)[C@H](CC2CCCC2)CN(O)C=O)s1 | 0.25 µg/mL (≈ 0.615 µM) | 2 µg/mL (≈ 4.92 µM) | 2 µg/mL (≈ 4.92 µM) | ≤ 0.06 µg/mL | ≤ 0.06 µg/mL | 0.25 µg/mL (≈ 0.615 µM) | 0.0312 µg/mL (≈ 0.0769 µM) | 0.5 µg/mL (≈ 1.23 µM) | 0.5 µg/mL (≈ 1.23 µM) | 0.5 µg/mL (≈ 1.23 µM) | 0.125 µg/mL (≈ 0.307 µM) | 0.25 µg/mL (≈ 0.615 µM) | 0.0625 µg/mL (≈ 0.154 µM) | 0.5 µg/mL (≈ 1.23 µM) | ≤ 0.06 µg/mL | 32 µg/mL (≈ 78.7 µM) | 16 µg/mL (≈ 39.4 µM) | 2 µg/mL (≈ 4.92 µM) | 16 µg/mL (≈ 39.4 µM) | 0.25 µg/mL (≈ 0.615 µM) | Cmax [20]: 4560 ng/mL; half-life [21]: 3.31 h; MRT last [22]: 1.24 h; AUC(0-t) [23]: 12200 ng·h/mL; clearance [24]: 18.6 mL/min/kg; inhibition at 1 µM (hERG (KCNH2) [25]): 5.38%; AUC(0-t) [26]: 4700 ng·h/mL; Vd [27]: 1.37 L/kg; AUC(0-inf) [28]: 12300 ng·h/mL; inhibition at 10 µM (hERG (KCNH2) [29]): 15.9%; bioavailability [30]: 52.3%; MRT last [31]: 3.39 h; half-life [32]: 2.68 h; AUC(0-inf) [33]: 4700 ng·h/mL; Tmax [34]: 0.625 h
5 | CCCC[C@H](CN(O)C=O)C(=O)N1C[C@@H](C)C[C@H]1C(=O)Nc1ccc(F)c[n+]1[O-] |  |  |  |  |  |  | 0.25 µg/mL (≈ 0.609 µM) |  |  |  | 0.25 µg/mL (≈ 0.609 µM) | 0.25 µg/mL (≈ 0.609 µM) |  |  |  |  |  |  |  |  | MIC (Streptococcus pneumoniae [35]): 0.03 µg/mL (≈ 0.0731 µM); MIC [36]: 0.5 µg/mL (≈ 1.22 µM); MIC (Moraxella catarrhalis [37]): 0.03 µg/mL (≈ 0.0731 µM); MIC (Enterococcus faecalis [38]): 4 µg/mL (≈ 9.75 µM); MIC [39]: 0.0625 µg/mL (≈ 0.152 µM)
6 | Cc1cnc(NC(=O)[C@@H]2C[C@H](F)CN2C(=O)[C@H](CC2CCCC2)CN(O)C=O)s1 |  |  |  |  |  |  | 1 µg/mL (≈ 2.34 µM) |  |  |  | 0.5 µg/mL (≈ 1.17 µM) | 0.5 µg/mL (≈ 1.17 µM) |  |  |  |  |  |  |  |  | MIC (Streptococcus pneumoniae [35]): 0.03 µg/mL (≈ 0.0703 µM); MIC [36]: 1 µg/mL (≈ 2.34 µM); MIC (Moraxella catarrhalis [37]): 0.125 µg/mL (≈ 0.293 µM); MIC (Enterococcus faecalis [38]): > 16 µg/mL; MIC [39]: 0.125 µg/mL (≈ 0.293 µM)
